Assay results from ChEMBL document CHEMBL3817760, “Design, synthesis and evaluation of novel indandione derivatives as multifunctional agents with cholinesterase inhibition, anti-β-amyloid aggregation, antioxidant and neuroprotection properties against Alzheimer's disease” (Bioorg Med Chem, 2016).
Activity calls are given as the source filed them. The calls are words filed in the database; no cut-off is given here.

Columns and labels:
[1] = target: Acetylcholinesterase (Electrophorus electricus, UniProt O42275); experiment: Inhibition of electric eel AChE using acetylthiocholine iodide as substrate preincubated for 5 mins followed by substrate addition measured after 2 mins by Ellman's method
Acetylcholinesterase, sequence (O42275 whole entry): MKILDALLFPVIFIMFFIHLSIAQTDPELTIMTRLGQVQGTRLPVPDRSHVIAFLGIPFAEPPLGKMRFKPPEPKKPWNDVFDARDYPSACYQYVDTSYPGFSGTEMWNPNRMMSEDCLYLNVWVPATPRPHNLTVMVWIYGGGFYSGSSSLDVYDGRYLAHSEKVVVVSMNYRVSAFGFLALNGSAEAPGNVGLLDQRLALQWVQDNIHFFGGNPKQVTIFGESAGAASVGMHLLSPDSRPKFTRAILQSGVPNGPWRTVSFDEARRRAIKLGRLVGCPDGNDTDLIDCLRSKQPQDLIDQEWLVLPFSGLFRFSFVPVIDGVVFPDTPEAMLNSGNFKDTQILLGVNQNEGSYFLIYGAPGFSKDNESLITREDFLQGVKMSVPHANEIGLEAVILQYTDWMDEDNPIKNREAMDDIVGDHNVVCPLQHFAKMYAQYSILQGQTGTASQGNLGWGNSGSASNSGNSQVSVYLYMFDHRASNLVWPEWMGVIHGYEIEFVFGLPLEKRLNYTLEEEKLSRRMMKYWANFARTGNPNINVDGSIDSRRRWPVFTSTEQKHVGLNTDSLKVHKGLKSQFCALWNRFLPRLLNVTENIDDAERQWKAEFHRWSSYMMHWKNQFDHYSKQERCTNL

[2] = target: Cholinesterase (Equus caballus, UniProt P81908); experiment: Inhibition of equine serum BuChE using butyrylthiocholine iodide as substrate preincubated for 5 mins followed by substrate addition measured after 2 mins by Ellman's method
Cholinesterase, sequence (P81908 whole entry): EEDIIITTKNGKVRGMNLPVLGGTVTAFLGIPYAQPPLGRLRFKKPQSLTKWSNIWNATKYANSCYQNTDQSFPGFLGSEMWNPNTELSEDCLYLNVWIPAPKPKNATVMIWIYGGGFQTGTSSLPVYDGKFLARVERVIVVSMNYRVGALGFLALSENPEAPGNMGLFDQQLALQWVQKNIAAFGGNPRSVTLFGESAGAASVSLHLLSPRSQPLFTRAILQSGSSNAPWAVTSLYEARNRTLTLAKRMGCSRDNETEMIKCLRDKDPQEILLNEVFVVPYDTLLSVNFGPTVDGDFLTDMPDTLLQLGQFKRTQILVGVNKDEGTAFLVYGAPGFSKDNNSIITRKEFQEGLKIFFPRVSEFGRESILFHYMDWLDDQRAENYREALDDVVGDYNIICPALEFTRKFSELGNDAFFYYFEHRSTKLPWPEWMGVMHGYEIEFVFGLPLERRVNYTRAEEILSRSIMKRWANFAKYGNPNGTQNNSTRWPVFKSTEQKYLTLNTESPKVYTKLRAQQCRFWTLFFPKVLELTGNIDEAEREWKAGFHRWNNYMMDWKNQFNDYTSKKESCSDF
Method in brief: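 BuChE from equine serum (0.06 U/mL) in 0.1 M phosphate buffer pH 8.0, compounds diluted from ethanol stocks to 1-100 µM final, standing 5 min before DTNB. Started with 0.075 M butyrylthiocholine; A412 read 2 min later at 25°C. Enzyme-free blanks and inhibitor-free full-activity controls included. Triplicates; IC50 from nonlinear regression of concentration-inhibition data.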

[3] = Selectivity index, ratio of IC50 for equine serum BuChE to IC50 for electric eel AChE
Method in brief: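 Ratio of IC50 values from the modified Ellman assay. Equine serum BuChE (0.06 U/mL) and electric eel AChE (0.22 U/mL), each in 0.1 M phosphate pH 8.0 with DTNB and 0.075 M thiocholine substrate, A412 at 2 min, 25°C. IC50s were means of three experiments.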

[4] = target: T1, Amyloid-beta precursor protein (Homo sapiens, UniProt P05067); experiment: Inhibition of self-induced amyloid beta (1 to 42) (unknown origin) aggregation at 25 uM incubated for 48 hrs measured after 5 mins by thioflavin-T fluorescence assay
T1 sequence (P05067 whole entry): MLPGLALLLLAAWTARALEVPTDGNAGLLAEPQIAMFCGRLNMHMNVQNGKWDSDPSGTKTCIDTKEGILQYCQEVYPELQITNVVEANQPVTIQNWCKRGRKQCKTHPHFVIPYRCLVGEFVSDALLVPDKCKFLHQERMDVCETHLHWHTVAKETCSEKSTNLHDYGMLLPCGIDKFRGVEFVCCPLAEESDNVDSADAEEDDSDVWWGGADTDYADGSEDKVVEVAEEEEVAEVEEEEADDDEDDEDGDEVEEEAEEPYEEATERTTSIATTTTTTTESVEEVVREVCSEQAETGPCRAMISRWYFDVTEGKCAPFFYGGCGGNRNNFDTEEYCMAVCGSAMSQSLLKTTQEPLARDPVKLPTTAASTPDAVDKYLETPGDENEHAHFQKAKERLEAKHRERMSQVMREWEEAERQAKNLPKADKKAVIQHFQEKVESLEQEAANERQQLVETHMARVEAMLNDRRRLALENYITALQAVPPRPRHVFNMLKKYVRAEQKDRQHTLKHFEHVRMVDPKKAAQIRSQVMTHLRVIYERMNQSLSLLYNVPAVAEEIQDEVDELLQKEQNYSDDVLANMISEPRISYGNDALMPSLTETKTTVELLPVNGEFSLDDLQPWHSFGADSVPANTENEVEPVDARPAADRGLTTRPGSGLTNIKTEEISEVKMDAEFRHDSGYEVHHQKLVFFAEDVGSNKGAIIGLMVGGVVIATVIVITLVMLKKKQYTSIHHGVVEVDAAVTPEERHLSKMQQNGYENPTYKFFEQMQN
Method in brief: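 Aβ1-42 pretreated with HFIP, then diluted in 50 mM phosphate buffer pH 7.4 to 25 μM final. Incubated ± compound (25 μM) at 37°C for 48 h, then diluted in 50 mM glycine–NaOH pH 8.0 containing 5 μM thioflavin-T. Fluorescence read 5 min later (ex 450/em 485 nm). Inhibition % = (1−IFi/IFc)×100 after background subtraction; triplicate.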

[5] = Cytotoxicity against human SH-SY5Y cells assessed as cell viability at 50 uM after 48 hrs by MTT assay; assay type: cell-based; settings: read-out: Activity
Method in brief: (§1)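 SH-SY5Y cells grown in DMEM with 10% FBS and 1% penicillin-streptomycin at 37°C, 5% CO2. Plated at 2000 cells/well and cultured 24 h, then exposed 48 h to compound at 1-100 μM (DMSO stock diluted in complete medium). MTT added for 4 h, formazan dissolved in DMSO, absorbance read at 570 nm (reference 630 nm). Triplicates; three independent experiments.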

[6] = Cytotoxicity against human SH-SY5Y cells assessed as cell viability at 75 uM after 48 hrs by MTT assay; assay type: cell-based; settings: read-out: Activity; method in brief: as §1
[7] = Cytotoxicity against human SH-SY5Y cells assessed as cell viability at 100 uM after 48 hrs by MTT assay; assay type: cell-based; settings: read-out: Activity; method in brief: as §1
[8] = test system: SH-SY5Y; experiment: Cytotoxicity against human SH-SY5Y cells assessed as decrease in cell viability up to 100 uM after 24 hrs by MTT assay; assay type: cell-based
[9] = test system: SH-SY5Y; experiment: Cytotoxicity against human SH-SY5Y cells assessed as decrease in cell viability after 48 hrs by MTT assay; assay type: cell-based; method in brief: as §1
[10] = test system: SH-SY5Y; experiment: […] in human SH-SY5Y cells at 5 to 20 uM after 24 hrs by DCFH-DA fluorescent assay; assay type: ADME, cell-based
[11] = target: T1, Amyloid-beta precursor protein; experiment: Inhibition of self-induced amyloid beta (1 to 42) (unknown origin) aggregation incubated for 48 hrs measured after 5 mins by thioflavin-T fluorescence assay
[12] = target: T1, Amyloid-beta precursor protein; experiment: Potency index, ratio of curcumin IC50 to compound IC50 for self-induced amyloid beta (1 to 42) (unknown origin) aggregation
[13] = target: T1, Amyloid-beta precursor protein; experiment: Inhibition of amyloid beta (1 to 42) (unknown origin) aggregation at 25 uM after 72 hrs by transmission electron microscopy
Method in brief: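 Aβ1-42 stock diluted in 20 mM phosphate buffer (pH 7.4) at 4°C, then incubated at 37°C with or without compound. Final concentrations per methods: peptide 50 μM, compound 25 μM; figure legend gives 25 μM each. Incubation time given as 48 h (methods) and 72 h (text). Samples placed on carbon-coated grids, stained with 1% uranyl acetate and imaged by TEM.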

[14] = test system: SH-SY5Y; experiment: Antioxidant activity in human SH-SY5Y cells assessed as inhibition of H2O2-induced ROS production after 24 hrs by DCFH-DA fluorescent assay; assay type: functional, cell-based
Method in brief: (§2)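 SH-SY5Y cells seeded at 2 × 10^4/well and exposed 24 h to H2O2 (200 μM) with or without compound at 5, 10 and 20 μM. Intracellular ROS then probed with DCFH-DA for 20 min and total DCF fluorescence read on a plate reader. Mean ± S.D of three experiments, each in triplicate; one-way ANOVA with Bonferroni test.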

[15] = test system: SH-SY5Y; experiment: Neuroprotective activity against H2O2-induced neurotoxicity in human SH-SY5Y cells assessed as cell viability after 24 hrs by MTT assay relative to control; assay type: functional, cell-based
Method in brief: (§3)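 SH-SY5Y cells seeded at 2 × 10^4/well and incubated 24 h. Medium then replaced with serum-free DMEM containing 200 μM H2O2 plus compound (5, 10, 20 μM) at 37°C for 24 h. Viability measured by MTT as % of untreated control, and morphology photographed under phase-contrast microscopy. Mean ± S.D of three experiments in triplicate; ANOVA with Bonferroni test.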

[16] = test system: SH-SY5Y; experiment: Neuroprotective activity against H2O2-induced neurotoxicity in human SH-SY5Y cells assessed as change in cell morphology at 20 uM after 24 hrs by phase contrast microscopy; assay type: functional, cell-based; method in brief: as §3
[17] = test system: SH-SY5Y; experiment: Neuroprotective activity against H2O2-induced cell death in human SH-SY5Y cells at 20 uM after 24 hrs by phase contrast microscopy; assay type: functional, cell-based; method in brief: as §3
[18] = test system: SH-SY5Y; experiment: Neuroprotective activity against amyloid beta (1 to 42)-induced neurotoxicity in human SH-SY5Y cells assessed as cell viability treated for 24 hrs measured after 48 hrs by MTT assay; assay type: functional, cell-based
Method in brief: (§4)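 Aβ1-42 treated with HFIP (1 mg/ml), sonicated, left 24 h at room temperature and lyophilized; film dissolved in DMSO. SH-SY5Y cells plated at 2 × 10^4/well and allowed to attach 24 h. Aβ (25 μM) added ± compound (5-20 μM) in fresh medium. Viability measured by MTT as % of control after 48 h (methods; text says 24 h co-treatment). Morphology imaged by phase-contrast microscopy.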

[19] = test system: SH-SY5Y; experiment: Neuroprotective activity against amyloid beta (1 to 42)-induced neurotoxicity in human SH-SY5Y cells assessed as change in cell morphology at 20 uM after 24 hrs by phase contrast microscopy; assay type: functional, cell-based; method in brief: as §4
[20] = Cytotoxicity against human SH-SY5Y cells assessed as cell viability at 1 uM after 48 hrs by MTT assay; assay type: cell-based; settings: read-out: Activity; method in brief: as §1
[21] = Cytotoxicity against human SH-SY5Y cells assessed as cell viability at 5 uM after 48 hrs by MTT assay; assay type: cell-based; settings: read-out: Activity; method in brief: as §1
[22] = Cytotoxicity against human SH-SY5Y cells assessed as cell viability at 10 uM after 48 hrs by MTT assay; assay type: cell-based; settings: read-out: Activity; method in brief: as §1
[23] = Cytotoxicity against human SH-SY5Y cells assessed as cell viability at 25 uM after 48 hrs by MTT assay; assay type: cell-based; settings: read-out: Activity; method in brief: as §1
[24] = target: Acetylcholinesterase (Electrophorus electricus) (UniProt O42275); experiment: Mixed type inhibition of electric eel AChE at 10 to 40 nM preincubated with enzyme for 15 mins followed by substrate addition by Lineweaver-Burk plot analysis
Acetylcholinesterase (Electrophorus electricus), sequence (O42275 24-633 limits assumed): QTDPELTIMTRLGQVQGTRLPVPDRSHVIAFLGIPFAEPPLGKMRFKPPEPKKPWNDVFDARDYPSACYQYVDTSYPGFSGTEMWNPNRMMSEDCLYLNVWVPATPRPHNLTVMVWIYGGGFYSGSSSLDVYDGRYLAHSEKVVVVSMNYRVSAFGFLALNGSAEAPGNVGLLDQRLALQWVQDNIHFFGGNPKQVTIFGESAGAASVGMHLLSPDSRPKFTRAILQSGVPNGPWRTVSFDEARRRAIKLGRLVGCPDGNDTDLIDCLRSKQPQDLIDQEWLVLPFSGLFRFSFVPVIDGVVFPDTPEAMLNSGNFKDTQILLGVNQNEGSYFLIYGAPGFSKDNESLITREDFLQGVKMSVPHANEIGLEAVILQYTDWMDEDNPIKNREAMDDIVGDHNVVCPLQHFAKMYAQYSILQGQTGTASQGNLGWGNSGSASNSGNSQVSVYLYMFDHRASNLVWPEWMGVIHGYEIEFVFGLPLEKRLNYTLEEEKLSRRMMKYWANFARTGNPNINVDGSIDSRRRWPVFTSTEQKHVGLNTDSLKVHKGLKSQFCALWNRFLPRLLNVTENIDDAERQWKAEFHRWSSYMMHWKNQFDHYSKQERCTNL
Method in brief: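 Electric eel AChE with the compound, preincubated at 37°C for 15 min before substrate addition. Reciprocal (Lineweaver-Burk) plots were drawn, and their slopes were plotted against inhibitor concentration in a weighted analysis. Ki was taken as the ratio of plot intercept to slope.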

[25] = test system: SH-SY5Y; experiment: Antioxidant activity in human SH-SY5Y cells assessed as inhibition of H2O2-induced ROS production at 10 to 20 uM after 24 hrs by DCFH-DA fluorescent assay; assay type: functional, cell-based; method in brief: as §2

Structure (SMILES)	IC50 [1] [µM]	IC50 [2] [µM]	Ratio IC50 [3]	inhibition [4] [%]	viability at 48 h, 50 µM [5] [%]	viability at 48 h, 75 µM [6] [%]	viability at 48 h, 100 µM [7] [%]	Activity [8]	IC50 [11] [µM]	Ratio IC50 [12]	inhibition [13]	Activity [15]	Activity [16]	Activity [17]	Activity [18]	Activity [19]	viability at 48 h, 1 µM [20] [%]	viability at 48 h, 5 µM [21] [%]	viability at 48 h, 10 µM [22] [%]	viability at 48 h, 25 µM [23] [%]	further results
O=C1C(=Cc2ccc(N3CCN(c4ccccn4)CC3)cc2)C(=O)c2ccccc21	0.112	0.88	7.8	70.9	–	–	–	–	–	–	–	–	–	–	–	–	–	–	–	–	–
O=C1C(=Cc2ccc(N3CCN(C(=O)c4ccco4)CC3)cc2)C(=O)c2ccccc21	0.048	2.61	54.2	82.2	89.6	86.3	82.3	Non-toxic	9.2	1.5	Active	Dose-dependent effect	Active	Active	Dose-dependent effect	Active	98.1	96.4	95.3	93.9	Activity [9]: Dose-dependent effect; Activity [10]: Non-toxic; inhibition [14]: Dose-dependent effect
O=C1C(=Cc2ccc(N3CCN(c4ncccn4)CC3)cc2)C(=O)c2ccccc21	0.036	2.78	77.1	80.9	89.6	86.3	82.3	Non-toxic	10.1	1.5	Active	Dose-dependent effect	Active	Active	Dose-dependent effect	Active	98.1	96.4	95.3	93.9	inhibition [24]: Active; inhibition [25]: Active
Cc1ccc(N2CCN(c3ccc(C=C4C(=O)c5ccccc5C4=O)cc3)CC2)cc1	0.251	0.392	1.5	62.4	–	–	–	–	–	–	–	–	–	–	–	–	–	–	–	–	–
O=C1C(=Cc2ccc(N3CCN(Cc4ccc5c(c4)OCO5)CC3)cc2)C(=O)c2ccccc21	0.131	4.25	33.8	71.8	–	–	–	–	–	–	–	–	–	–	–	–	–	–	–	–	–
O=C1C(=Cc2ccc(N3CCN(c4ccc(Cl)cc4)CC3)cc2)C(=O)c2ccccc21	0.231	1.11	4.8	60.8	–	–	–	–	–	–	–	–	–	–	–	–	–	–	–	–	–
